Results on twelve molecules are retold here after ChEMBL document CHEMBL1140908, “New insights into the design of inhibitors of human S-adenosylmethionine decarboxylase: studies of adenine C8 substitution in structural analogues of S-adenosylmethionine” (J Med Chem, 2009).

One assay deals with T1, S-adenosylmethionine decarboxylase proenzyme (Homo sapiens, UniProt P17707).
T1 sequence (P17707 whole entry): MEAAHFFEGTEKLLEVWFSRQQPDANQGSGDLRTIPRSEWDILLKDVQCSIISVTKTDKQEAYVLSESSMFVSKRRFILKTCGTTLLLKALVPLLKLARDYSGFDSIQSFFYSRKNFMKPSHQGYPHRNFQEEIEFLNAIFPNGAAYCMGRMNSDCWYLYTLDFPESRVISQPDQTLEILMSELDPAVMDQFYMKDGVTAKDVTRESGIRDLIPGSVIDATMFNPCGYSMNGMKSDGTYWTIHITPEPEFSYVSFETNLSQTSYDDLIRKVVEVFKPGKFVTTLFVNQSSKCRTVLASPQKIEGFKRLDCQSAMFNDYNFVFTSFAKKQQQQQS
The experiment in a line: Inhibition of human C-terminal His-tagged AdoMetDC assessed as release of 14CO2 from S-adenosyl-L-[carboxy-14C]methionine. A digest of the protocol:
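Enzyme: human AdoMetDC from a pQE30 plasmid with the (H)6 tag at the C-terminus in place of the terminal -QQQQQS. Expressed in E. coli JM109 with IPTG induction overnight at 15 °C, then purified on Talon resin and Sephadex G-75 in putrescine-containing buffer. Assay used 1 nM enzyme, no inhibitor plus at least five inhibitor concentrations. IC50 came from curve fits of concentration versus % inhibition.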
As a reminder, the IC50 is the concentration that gives 50% inhibition. On to `CNc1nc2c(N)ncnc2n1[C@@H]1O[C@H](CN(C)CCCCON)[C@@H](O)[C@H]1O`, for which the IC50 was found to be 49 nM. With `Cc1nc2c(N)ncnc2n1[C@@H]1O[C@H](C[S+](C)C)[C@@H](O)[C@H]1O`, the IC50 was found to be 3000 nM.

Another assay addresses T2, S-adenosylmethionine decarboxylase proenzyme (Homo sapiens) (UniProt P17707).
T2 sequence (whole entry): T1 sequence (P17707 whole entry)
The assay is described as follows: Inhibition of human C-terminal His-tagged AdoMetDC assessed as release of 14CO2 from S-adenosyl-L-[carboxy-14C]methionine at 100 uM.
One may read the inhibition as how much of the control response was suppressed. `CNCCNC[C@H]1O[C@@H](n2cnc3c(N)ncnc32)[C@H](O)[C@@H]1O`: the inhibition was < 5%. Regarding `CN(CCN)C[C@H]1O[C@@H](n2cnc3c(N)ncnc32)[C@H](O)[C@@H]1O`, the inhibition is < 5%. Turning to `CNCCCNC[C@H]1O[C@@H](n2c(NC)nc3c(N)ncnc32)[C@H](O)[C@@H]1O`, the inhibition was < 5%.

Turning to `CN(CCON)C[C@H]1O[C@@H](n2c(-c3ccccc3)nc3c(N)ncnc32)[C@H](O)[C@@H]1O`, the inhibition is < 5%.

`CN(CCCCON)C[C@H]1O[C@@H](n2c(-c3ccccc3)nc3c(N)ncnc32)[C@H](O)[C@@H]1O`: the inhibition is < 5%. In the case of `CNCCCNC[C@H]1O[C@@H](n2c(-c3ccccc3)nc3c(N)ncnc32)[C@H](O)[C@@H]1O`, the inhibition is < 5%. As to `Cc1nc2c(N)ncnc2n1[C@@H]1O[C@H](CN(C)CC(N)=O)[C@@H](O)[C@H]1O`, the inhibition was < 5%. Consider `CN(CCCN)C[C@H]1O[C@@H](n2c(-c3ccccc3)nc3c(N)ncnc32)[C@H](O)[C@@H]1O`, for which the inhibition is < 5%. Consider `CNCCNC[C@H]1O[C@@H](n2c(C)nc3c(N)ncnc32)[C@H](O)[C@@H]1O`, for which the inhibition was < 5%. For `CN(CCNC(=N)N)C[C@H]1O[C@@H](n2cnc3c(N)ncnc32)[C@H](O)[C@@H]1O`, the inhibition is < 5%.
